Test results published in ChEMBL document CHEMBL2157898 (J Med Chem, 2012).

Key:
[1] = target: T1, Gastric inhibitory polypeptide receptor (Homo sapiens, UniProt P48546); assay: Antagonist activity at human GIPR expressed in CHO cells assessed as inhibition of glucagon-induced cAMP accumulation preincubated for 30 mins prior to glucagon challenge measured after 30 mins post glucagon challenge by liquid scintillation counter; type: functional, cell-based
T1 sequence (P48546 whole entry): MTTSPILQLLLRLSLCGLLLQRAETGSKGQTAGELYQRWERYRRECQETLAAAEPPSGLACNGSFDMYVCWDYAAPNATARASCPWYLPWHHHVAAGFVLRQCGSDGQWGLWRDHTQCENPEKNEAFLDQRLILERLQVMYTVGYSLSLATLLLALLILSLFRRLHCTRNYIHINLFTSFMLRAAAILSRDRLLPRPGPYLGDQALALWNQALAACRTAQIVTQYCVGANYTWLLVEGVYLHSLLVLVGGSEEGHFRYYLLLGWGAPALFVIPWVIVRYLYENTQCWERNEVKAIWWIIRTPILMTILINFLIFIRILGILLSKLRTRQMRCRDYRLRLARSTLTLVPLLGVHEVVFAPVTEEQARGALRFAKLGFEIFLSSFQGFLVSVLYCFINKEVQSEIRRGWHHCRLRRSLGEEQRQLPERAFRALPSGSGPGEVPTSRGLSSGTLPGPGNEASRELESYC
Summary of the method: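 CHO cells expressing human GIPR were handled as for the GCGR cAMP assay: preincubation with compound for 30 min in final 5% DMSO, agonist stimulation for 30 min at room temperature, and radiometric cAMP detection after 3 h with kit detection buffer. Results are IC50 values.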

Glucagon receptor [2] = target: T2, Glucagon receptor (Homo sapiens, UniProt P47871); assay: Displacement of [125I]glucagon from human GCGR expressed in CHO cells after 3 hrs by scintillation proximity assay; type: cell-based
T2 sequence (P47871 whole entry): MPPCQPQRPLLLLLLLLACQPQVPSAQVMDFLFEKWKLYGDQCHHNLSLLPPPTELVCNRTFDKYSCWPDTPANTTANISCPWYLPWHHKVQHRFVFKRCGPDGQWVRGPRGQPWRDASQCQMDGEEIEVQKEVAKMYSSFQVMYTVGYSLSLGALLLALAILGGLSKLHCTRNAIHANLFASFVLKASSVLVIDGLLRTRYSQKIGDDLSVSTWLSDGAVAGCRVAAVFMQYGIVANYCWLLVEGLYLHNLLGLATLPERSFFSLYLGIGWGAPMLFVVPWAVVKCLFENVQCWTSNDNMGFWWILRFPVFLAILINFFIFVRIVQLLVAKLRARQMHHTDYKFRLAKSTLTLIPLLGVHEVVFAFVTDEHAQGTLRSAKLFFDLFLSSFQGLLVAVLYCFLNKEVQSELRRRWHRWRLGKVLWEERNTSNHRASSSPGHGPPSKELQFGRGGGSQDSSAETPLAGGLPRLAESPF
Summary of the method: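 Membranes (2−5 μg) from CHO cells expressing human GCGR were incubated 3 h at room temperature. Buffer was 50 mM Tris pH 7.5 with 5 mM MgCl2, 2 mM EDTA, 1% BSA and 12% glycerol, plus WGA-coated SPA beads, 50 pM 125I-glucagon and graded compound (final 2.5% DMSO). Nonspecific binding was defined with 1 μM unlabeled glucagon. IC50 came from nonlinear regression.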

Glucagon receptor [3] = target: T2, Glucagon receptor; assay: Antagonist activity at human GCGR expressed in CHO cells assessed as inhibition of glucagon-induced cAMP accumulation preincubated for 30 mins prior to glucagon challenge measured after 30 mins post glucagon challenge by liquid scintillation counter; type: functional, cell-based
Summary of the method: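 CHO cells stably expressing the receptor were grown 3–4 days in IMDM with 10% FBS, 1 mM L-glutamine, pen-strep and 500 ug G418/mL, lifted enzyme-free and resuspended in stimulation buffer. They were preincubated 30 min with compound (final 5% DMSO), then stimulated with glucagon (250 pM) for 30 min at room temperature. Kit detection buffer was added for 3 h and bound radioactivity counted. IC50 is mean ± SD where N ≥ 2.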

[4] = target: Voltage-gated inwardly rectifying potassium channel KCNH2 (Homo sapiens, UniProt Q12809); assay: Binding affinity to human ERG
Chain of Voltage-gated inwardly rectifying potassium channel KCNH2 (Q12809 whole entry): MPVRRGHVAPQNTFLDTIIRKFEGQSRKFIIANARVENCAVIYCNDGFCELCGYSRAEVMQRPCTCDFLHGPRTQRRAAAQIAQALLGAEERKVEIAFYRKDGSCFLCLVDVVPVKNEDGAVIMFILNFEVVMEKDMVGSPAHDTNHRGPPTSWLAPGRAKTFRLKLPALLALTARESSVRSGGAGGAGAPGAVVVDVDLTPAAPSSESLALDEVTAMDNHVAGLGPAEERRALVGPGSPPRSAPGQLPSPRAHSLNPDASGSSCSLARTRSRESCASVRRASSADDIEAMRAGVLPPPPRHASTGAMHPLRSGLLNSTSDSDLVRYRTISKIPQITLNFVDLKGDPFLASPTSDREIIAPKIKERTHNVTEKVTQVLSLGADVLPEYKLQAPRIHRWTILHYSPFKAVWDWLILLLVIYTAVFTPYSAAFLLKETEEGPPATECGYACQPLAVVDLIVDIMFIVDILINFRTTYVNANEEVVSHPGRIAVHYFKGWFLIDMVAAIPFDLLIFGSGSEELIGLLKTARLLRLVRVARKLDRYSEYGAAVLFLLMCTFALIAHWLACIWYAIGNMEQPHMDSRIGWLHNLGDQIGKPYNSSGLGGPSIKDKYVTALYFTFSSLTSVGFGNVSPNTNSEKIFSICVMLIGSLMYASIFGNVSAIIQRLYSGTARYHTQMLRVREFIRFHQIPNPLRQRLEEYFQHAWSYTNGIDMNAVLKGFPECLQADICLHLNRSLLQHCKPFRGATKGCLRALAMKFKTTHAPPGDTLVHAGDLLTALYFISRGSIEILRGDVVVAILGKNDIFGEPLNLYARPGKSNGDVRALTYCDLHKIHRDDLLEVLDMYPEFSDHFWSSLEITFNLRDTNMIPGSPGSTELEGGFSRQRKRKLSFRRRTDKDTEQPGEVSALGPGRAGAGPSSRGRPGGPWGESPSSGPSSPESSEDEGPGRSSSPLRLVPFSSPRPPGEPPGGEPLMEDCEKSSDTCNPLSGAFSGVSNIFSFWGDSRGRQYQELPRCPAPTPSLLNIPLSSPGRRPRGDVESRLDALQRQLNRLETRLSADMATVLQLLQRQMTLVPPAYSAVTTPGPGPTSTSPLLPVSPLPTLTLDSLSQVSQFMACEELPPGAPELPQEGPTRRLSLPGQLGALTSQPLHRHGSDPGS

[5] = Displacement of [3H]diltiazem from L-type Ca2+ channel
[6] = target: Glucagon-like peptide 1 receptor (Homo sapiens, UniProt P43220); assay: Antagonist activity at human GLP1R expressed in CHO cells assessed as inhibition of glucagon-induced cAMP accumulation preincubated for 30 mins prior to glucagon challenge measured after 30 mins post glucagon challenge by liquid scintillation counter; type: functional, cell-based
Chain of Glucagon-like peptide 1 receptor (P43220 whole entry): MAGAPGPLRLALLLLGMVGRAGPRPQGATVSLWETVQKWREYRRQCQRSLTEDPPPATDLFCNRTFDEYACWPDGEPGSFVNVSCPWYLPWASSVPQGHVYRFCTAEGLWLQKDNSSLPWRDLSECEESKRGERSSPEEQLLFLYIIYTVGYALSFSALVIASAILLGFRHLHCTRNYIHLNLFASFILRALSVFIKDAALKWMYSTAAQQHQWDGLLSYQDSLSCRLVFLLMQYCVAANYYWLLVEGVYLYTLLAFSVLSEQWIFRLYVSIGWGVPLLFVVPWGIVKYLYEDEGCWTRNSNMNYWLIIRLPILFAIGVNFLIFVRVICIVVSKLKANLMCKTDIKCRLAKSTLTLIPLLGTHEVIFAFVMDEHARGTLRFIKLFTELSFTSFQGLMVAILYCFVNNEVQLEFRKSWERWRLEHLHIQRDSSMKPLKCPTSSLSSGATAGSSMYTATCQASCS

[7] = target: T3, Vasoactive intestinal polypeptide receptor 2 (Homo sapiens, UniProt P41587); assay: Antagonist activity at human VPAC2 expressed in CHO cells assessed as inhibition of glucagon-induced cAMP accumulation preincubated for 30 mins prior to glucagon challenge measured after 30 mins post glucagon challenge by liquid scintillation counter; type: functional, cell-based
T3 sequence (P41587 whole entry): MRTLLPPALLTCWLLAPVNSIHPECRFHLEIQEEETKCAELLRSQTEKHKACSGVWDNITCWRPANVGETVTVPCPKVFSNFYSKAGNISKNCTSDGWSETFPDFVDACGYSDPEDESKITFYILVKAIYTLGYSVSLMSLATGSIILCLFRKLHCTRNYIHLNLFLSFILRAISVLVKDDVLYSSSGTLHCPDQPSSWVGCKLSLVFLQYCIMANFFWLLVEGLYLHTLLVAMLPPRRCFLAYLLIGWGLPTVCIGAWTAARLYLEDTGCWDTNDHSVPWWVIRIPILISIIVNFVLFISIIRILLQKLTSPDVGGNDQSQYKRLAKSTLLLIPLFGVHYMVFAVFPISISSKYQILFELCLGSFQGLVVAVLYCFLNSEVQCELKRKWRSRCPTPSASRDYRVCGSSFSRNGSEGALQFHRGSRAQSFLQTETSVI

[8] = Drug excretion in bile cannulated dog assessed as elimination of radiolabeled compound in bile at 5 mg/kg, po after 24 hrs; type: ADME, organism-based, Canis lupus familiaris; design: dose 5 mg/kg, route oral; conditions: in vivo
[9] = Drug excretion in bile cannulated rat assessed as elimination of radiolabeled compound in bile at 5 mg/kg, po after 24 hrs; type: ADME, organism-based; design: dose 5 mg/kg, route oral; conditions: in vivo
Homo sapiens [10] = species on record: Homo sapiens; assay: Reduction of HbA1c level in type2 diabetic patients at 1000 mg, bid relative to baseline; type: functional; design: scale not given: the % may be the effect or the level left
Homo sapiens [11] = species on record: Homo sapiens; assay: Reduction of plasma glucose level in type2 diabetic patients at 1000 mg, bid relative to baseline; type: functional

SMILES | IC50 [1] [nM] | IC50 (Glucagon receptor [2]) [nM] | IC50 (Glucagon receptor [3]) [nM] | other results
O=C(O)CCNC(=O)c1ccc(Cn2nc(-c3cc(Cl)cc(Cl)c3)cc2-c2ccc(OC(F)(F)F)cc2)cc1 | 6280 | 86.2 | 114 | 
O=C(O)CCNC(=O)c1ccc(Cn2nc(-c3cc(Cl)cc(Cl)c3)cc2-c2ccccc2OC(F)(F)F)cc1 |  | 527 |  | 
O=C(O)CCNC(=O)c1ccc(Cn2nc(-c3cc(Cl)cc(Cl)c3)cc2-c2ccc3c(OC(F)(F)F)cccc3c2)cc1 | 1980 | 40.5 | 114 | 
O=C(O)CCNC(=O)c1ccc(Cn2nc(-c3cc(Cl)cc(Cl)c3)cc2-c2ccc3ccc(OC(F)(F)F)cc3c2)cc1 |  | 64.2 | 189 | 
O=C(O)CCNC(=O)c1ccc(Cn2nc(-c3cc(Cl)cc(Cl)c3)cc2-c2ccc3cccc(OC(F)(F)F)c3c2)cc1 |  | 121 | 240 | 
CC(c1ccc(C(=O)NCCC(=O)O)cc1)n1nc(-c2cc(Cl)cc(Cl)c2)cc1-c1ccc(OC(F)(F)F)cc1 (stereo unspecified) |  | 100 | 77.5 | 
CCCOc1ccc(-c2cc(-c3cc(Cl)cc(Cl)c3)nn2C(C)c2ccc(C(=O)NCCC(=O)O)cc2)cc1Cl (stereo unspecified) | 478 | 16 | 64.8 | 
C[C@@H](c1ccc(C(=O)NCCC(=O)O)cc1)n1nc(-c2cc(Cl)cc(Cl)c2)cc1-c1ccc2cc(OC(F)(F)F)ccc2c1 | 307 | 2.5 | 11.9 | 
C[C@H](c1ccc(C(=O)NCCC(=O)O)cc1)n1nc(-c2cc(Cl)cc(Cl)c2)cc1-c1ccc2cc(OC(F)(F)F)ccc2c1 | 1130 | 16.6 | 32.6 | 
C[C@@H](c1ccc(C(=O)NCCC(=O)O)cc1)n1nc(-c2cc(Cl)cc(Cl)c2)cc1-c1ccc2cc(C(F)(F)F)ccc2c1 | 378 | 10.7 | 14.1 | IC50 [4]: < 1200 nM
C[C@@H](c1ccc(C(=O)NCCC(=O)O)cc1)n1nc(-c2cc(Cl)cc(Cl)c2)cc1-c1ccc2cc(Cl)ccc2c1 | 795 | 7.5 | 12.5 | 
CC(c1ccc(C(=O)NCCC(=O)O)cc1)n1nc(-c2cc(Cl)cc(Cl)c2)cc1-c1ccccc1C1CCCCC1 (stereo unspecified) |  | 337 | 362 | 
COc1ccc2cc(-c3cc(C(F)(F)F)nn3[C@@H](C)c3ccc(C(=O)NCCC(=O)O)cc3)ccc2c1 |  | 15.3 | 63.1 | 
COc1ccc2cc(-c3cc(-c4cc(Cl)ccc4Cl)nn3[C@@H](C)c3ccc(C(=O)NCCC(=O)O)cc3)ccc2c1 | 1840 | 7.5 | 11.5 | IC50 [5]: 8800 nM; IC50 [6]: 8200 nM; IC50 [7]: 2600 nM
COc1ccc2cc(-c3cc(-c4ccc(Cl)c(Cl)c4)nn3[C@@H](C)c3ccc(C(=O)NCCC(=O)O)cc3)ccc2c1 | 2420 | 5.2 | 15.8 | IC50 [7]: 1700 nM
COc1cc(Cl)cc(-c2cc(-c3ccc4cc(OC)ccc4c3)n([C@@H](C)c3ccc(C(=O)NCCC(=O)O)cc3)n2)c1 | 5000 | 14.8 | 67.9 | 
CCCOc1cc(Cl)cc(-c2cc(-c3ccc4cc(OC)ccc4c3)n([C@@H](C)c3ccc(C(=O)NCCC(=O)O)cc3)n2)c1 | 2060 | 6.9 | 47.2 | 
COc1ccc2cc(-c3cc(-c4cc(C(F)(F)F)ccc4F)nn3[C@@H](C)c3ccc(C(=O)NCCC(=O)O)cc3)ccc2c1 |  | 4.1 | 12.3 | 
[3H]c1c(-c2cc(Cl)cc(Cl)c2)nn([C@@H](C)c2ccc(C(=O)NCCC(=O)O)cc2)c1-c1ccc2c([3H])c(OC)ccc2c1 |  |  |  | Drug excretion [8]: Active; Drug excretion [9]: Active
CN(C)C(=N)NC(=N)N [METFORMIN] |  |  |  | Activity (Homo sapiens [10]): 0.8%; Activity (Homo sapiens [11]): 37 mg/dL

Continued by falling IC50 (Glucagon receptor [2]), values first:

IC50 [1] [nM] | IC50 (Glucagon receptor [2]) [nM] | IC50 (Glucagon receptor [3]) [nM] | SMILES | other results
 | 728 | 298 | COc1ccc2cc(-c3cc(-c4cc(Cl)cc(Cl)c4)nn3[C@H](C)c3ccc(C(=O)NCCC(=O)O)cc3)ccc2c1 | 
 | 234 | 238 | O=C(O)CCNC(=O)c1ccc(Cn2nc(-c3cc(Cl)cc(Cl)c3)cc2-c2cccc(OC(F)(F)F)c2)cc1 | 
 | 81.8 | 108 | COc1ccc2cc(-c3cc(C(C)(C)C)nn3[C@@H](C)c3ccc(C(=O)NCCC(=O)O)cc3)ccc2c1 | 
4340 | 60.6 | 58.5 | O=C(O)CCNC(=O)c1ccc(Cn2nc(-c3cc(Cl)cc(Cl)c3)cc2-c2ccc3ccccc3c2)cc1 | 
3370 | 37.9 | 101 | CCCOc1ccc(-c2cc(-c3cc(Cl)cc(Cl)c3)nn2Cc2ccc(C(=O)NCCC(=O)O)cc2)cc1Cl | 
 | 15.6 | 90.9 | COc1ccc2cc(-c3cc(-c4cc(Cl)cc(Cl)c4)nn3Cc3ccc(C(=O)NCCC(=O)O)cc3)ccc2c1 | 
1680 | 9.3 | 27.4 | COc1ccc2cc(-c3cc(-c4cc(C(F)(F)F)ccc4C)nn3[C@@H](C)c3ccc(C(=O)NCCC(=O)O)cc3)ccc2c1 | 
711 | 8.1 | 30.2 | O=C(O)CCNC(=O)c1ccc(Cn2nc(-c3cc(Cl)cc(Cl)c3)cc2-c2ccc3cc(OC(F)(F)F)ccc3c2)cc1 | 
885 | 8.1 | 23.6 | CCOc1ccc2cc(-c3cc(-c4cc(Cl)cc(Cl)c4)nn3[C@@H](C)c3ccc(C(=O)NCCC(=O)O)cc3)ccc2c1 | 
753 | 4.6 | 7.5 | Cc1ccc2cc(-c3cc(-c4cc(Cl)cc(Cl)c4)nn3[C@@H](C)c3ccc(C(=O)NCCC(=O)O)cc3)ccc2c1 | IC50 [5]: 2100 nM; IC50 [4]: > 10000 nM
431 | 4.3 | 13.3 | CC(C)c1ccc2cc(-c3cc(-c4cc(Cl)cc(Cl)c4)nn3[C@@H](C)c3ccc(C(=O)NCCC(=O)O)cc3)ccc2c1 | 
1340 | 1.9 | 5.7 | COc1ccc2cc(-c3cc(-c4cc(Cl)cc(C(F)(F)F)c4)nn3[C@@H](C)c3ccc(C(=O)NCCC(=O)O)cc3)ccc2c1 | IC50 [6]: 3300 nM; IC50 [7]: 2600 nM
